Experimental data reported in ChEMBL document CHEMBL4819114, “Discovery of a potent and selective Axl inhibitor in preclinical model” (Bioorg Med Chem, 2021).
In brackets after ≈: the same amount, converted by molar mass. Activity calls are given as the source filed them. No cut-off for these calls is given here.

What was measured:
[1] = Metabolic stability in mouse liver microsomes assessed as residual ratio measured after 30 mins in presence of NADPH by LC-MS/MS analysis relative to absence of NADPH; assay type: ADME, Microsome; details: read-out: Stabilty
Outline: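 Incubation with mouse liver microsomes (0.5 mg/mL), 30 min at 37 °C, in 0.1 M potassium phosphate pH 7.4, 0.1 mM EDTA, 6 mM MgCl2 and an NADPH-generating system (β-NADP+, glucose-6-phosphate, G6P dehydrogenase). Quenched with acetonitrile/methanol (7:3) containing propranolol internal standard, then LC-MS/MS. Residual ratio with NADPH taken relative to without NADPH.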

[2] = Kinetic solubility of compound in PBS buffer at pH 7 incubated for 15 mins by HPLC-UV analysis
[3] = molecular target: T1, Tyrosine-protein kinase receptor TYRO3 (Homo sapiens) (UniProt Q06418); experiment: Inhibition of Tyro3 (unknown origin)
T1 sequence (whole entry): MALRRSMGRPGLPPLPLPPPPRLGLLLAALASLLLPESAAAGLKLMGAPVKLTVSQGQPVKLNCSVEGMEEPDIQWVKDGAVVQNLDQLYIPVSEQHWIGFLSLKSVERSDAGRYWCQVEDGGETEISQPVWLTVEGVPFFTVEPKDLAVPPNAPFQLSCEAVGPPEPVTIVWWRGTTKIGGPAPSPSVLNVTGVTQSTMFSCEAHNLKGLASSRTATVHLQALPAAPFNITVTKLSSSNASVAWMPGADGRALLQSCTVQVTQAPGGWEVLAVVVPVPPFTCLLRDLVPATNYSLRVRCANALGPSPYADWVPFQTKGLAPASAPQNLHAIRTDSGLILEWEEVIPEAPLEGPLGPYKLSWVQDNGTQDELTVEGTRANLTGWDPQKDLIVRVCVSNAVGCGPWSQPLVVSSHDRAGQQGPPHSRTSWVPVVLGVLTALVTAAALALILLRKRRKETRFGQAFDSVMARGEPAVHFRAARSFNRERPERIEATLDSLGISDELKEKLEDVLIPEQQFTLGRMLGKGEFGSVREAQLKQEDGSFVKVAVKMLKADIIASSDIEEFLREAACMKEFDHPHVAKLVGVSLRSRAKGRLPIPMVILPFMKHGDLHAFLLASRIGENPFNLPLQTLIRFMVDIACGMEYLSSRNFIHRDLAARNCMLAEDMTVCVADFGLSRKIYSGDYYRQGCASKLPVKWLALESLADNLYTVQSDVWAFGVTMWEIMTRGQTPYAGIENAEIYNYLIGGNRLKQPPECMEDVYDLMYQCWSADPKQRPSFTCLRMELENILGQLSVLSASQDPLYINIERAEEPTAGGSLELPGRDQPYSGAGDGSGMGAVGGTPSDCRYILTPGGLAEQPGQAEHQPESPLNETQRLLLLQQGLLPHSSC

[4] = Toxicity in BALB/c mouse assessed as effect on body weight at 100 mg/kg, po administered for 14 days; assay type: organism-based; details: in vivo, 336 h, time 14 day
Outline: (§1)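 Female BALB/cAJcl mice (n = 3 or 5/group) dosed orally once daily for 14 days at 100 mg/kg; controls untreated. Body weight tracked. At necropsy after dosing, eyes fixed in 3% glutaraldehyde/2.5% formalin, paraffin-embedded, sectioned, stained with hematoxylin-eosin, and the retina examined histopathologically.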

[5] = molecular target: Hepatocyte growth factor receptor (Homo sapiens) (UniProt P08581); experiment: Inhibition of c-Met (unknown origin)
[6] = molecular target: Tyrosine-protein kinase Lck (Homo sapiens) (UniProt P06239); experiment: Inhibition of LCK (unknown origin)
[7] = Toxicity in BALB/c mouse assessed as induction of necrosis in photoreceptor cells at 100 mg/kg, po administered for 14 days hematoxylin and eosin staining based assay; assay type: organism-based; details: in vivo, 336 h, time 14 day; outline: as §1
[8] = Cmax in CAnN.Cg-Foxnlnu/Cr1Crlj mouse at 100 mg/kg, po measured upto 24 hrs by LC-MS/MS analysis; assay type: ADME, organism-based; design: route oral, dose 100 mg/kg, time <=24; details: in vivo
Outline: (§2)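 Single oral dose in DMSO/Tween80/5% glucose (7:13:80, v/v/v) to female mice. Blood taken from retinal vein at 0.5, 1, 2, 8 and 24 h and spun to plasma. Plasma precipitated with 20 volumes acetonitrile/methanol (7:3) containing propranolol and niflumic acid internal standards, then analysed by LC-MS/MS. Cmax, tmax and AUC(0-24h) derived from mean plasma concentration.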

[9] = Tmax in CAnN.Cg-Foxnlnu/Cr1Crlj mouse at 30 mg/kg, po measured upto 24 hrs by LC-MS/MS analysis; assay type: ADME, organism-based; details: in vivo; outline: as §2
[10] = AUC (0 to 24 hrs) in CAnN.Cg-Foxnlnu/Cr1Crlj mouse at 30 mg/kg, po measured upto 24 hrs by LC-MS/MS analysis; assay type: ADME, organism-based; design: route oral, dose 30 mg/kg, time <=24; details: in vivo; outline: as §2
[11] = tested on: BaF3; experiment: Antitumor activity against mouse BaF3 cells expressing Axl xenografted in C3H mouse assessed as reduction in tumor growth at 1 to 10 mg/kg, po administered for 4 days and measured on day 4; details: dose 1-10 mg/kg, time 4.0 day
[12] = Cmax in CAnN.Cg-Foxnlnu/Cr1Crlj mouse at 10 mg/kg, po measured upto 24 hrs by LC-MS/MS analysis; assay type: ADME, organism-based; design: route oral, dose 10 mg/kg, time <=24; details: in vivo; outline: as §2
[13] = AUC (0 to 24 hrs) in CAnN.Cg-Foxnlnu/Cr1Crlj mouse at 100 mg/kg, po measured upto 24 hrs by LC-MS/MS analysis; assay type: ADME, organism-based; design: route oral, dose 100 mg/kg, time <=24; details: in vivo; outline: as §2
[14] = Toxicity in C3H mouse xenografted with mouse BaF3 cells assessed as effect on body weight at 1 to 10 mg/kg, po administered for 4 days and measured on day 4; details: in vivo, 96 h
[15] = Tmax in CAnN.Cg-Foxnlnu/Cr1Crlj mouse at 100 mg/kg, po measured upto 24 hrs by LC-MS/MS analysis; assay type: ADME, organism-based; details: in vivo; outline: as §2
[16] = Cmax in CAnN.Cg-Foxnlnu/Cr1Crlj mouse at 30 mg/kg, po measured upto 24 hrs by LC-MS/MS analysis; assay type: ADME, organism-based; design: route oral, dose 30 mg/kg, time <=24; details: in vivo; outline: as §2
[17] = AUC (0 to 24 hrs) in CAnN.Cg-Foxnlnu/Cr1Crlj mouse at 10 mg/kg, po measured upto 24 hrs by LC-MS/MS analysis; assay type: ADME, organism-based; design: route oral, dose 10 mg/kg, time <=24; details: in vivo; outline: as §2
[18] = Tmax in CAnN.Cg-Foxnlnu/Cr1Crlj mouse at 10 mg/kg, po measured upto 24 hrs by LC-MS/MS analysis; assay type: ADME, organism-based; details: in vivo; outline: as §2

Hepatocyte growth factor receptor (Homo sapiens), sequence (P08581 whole entry): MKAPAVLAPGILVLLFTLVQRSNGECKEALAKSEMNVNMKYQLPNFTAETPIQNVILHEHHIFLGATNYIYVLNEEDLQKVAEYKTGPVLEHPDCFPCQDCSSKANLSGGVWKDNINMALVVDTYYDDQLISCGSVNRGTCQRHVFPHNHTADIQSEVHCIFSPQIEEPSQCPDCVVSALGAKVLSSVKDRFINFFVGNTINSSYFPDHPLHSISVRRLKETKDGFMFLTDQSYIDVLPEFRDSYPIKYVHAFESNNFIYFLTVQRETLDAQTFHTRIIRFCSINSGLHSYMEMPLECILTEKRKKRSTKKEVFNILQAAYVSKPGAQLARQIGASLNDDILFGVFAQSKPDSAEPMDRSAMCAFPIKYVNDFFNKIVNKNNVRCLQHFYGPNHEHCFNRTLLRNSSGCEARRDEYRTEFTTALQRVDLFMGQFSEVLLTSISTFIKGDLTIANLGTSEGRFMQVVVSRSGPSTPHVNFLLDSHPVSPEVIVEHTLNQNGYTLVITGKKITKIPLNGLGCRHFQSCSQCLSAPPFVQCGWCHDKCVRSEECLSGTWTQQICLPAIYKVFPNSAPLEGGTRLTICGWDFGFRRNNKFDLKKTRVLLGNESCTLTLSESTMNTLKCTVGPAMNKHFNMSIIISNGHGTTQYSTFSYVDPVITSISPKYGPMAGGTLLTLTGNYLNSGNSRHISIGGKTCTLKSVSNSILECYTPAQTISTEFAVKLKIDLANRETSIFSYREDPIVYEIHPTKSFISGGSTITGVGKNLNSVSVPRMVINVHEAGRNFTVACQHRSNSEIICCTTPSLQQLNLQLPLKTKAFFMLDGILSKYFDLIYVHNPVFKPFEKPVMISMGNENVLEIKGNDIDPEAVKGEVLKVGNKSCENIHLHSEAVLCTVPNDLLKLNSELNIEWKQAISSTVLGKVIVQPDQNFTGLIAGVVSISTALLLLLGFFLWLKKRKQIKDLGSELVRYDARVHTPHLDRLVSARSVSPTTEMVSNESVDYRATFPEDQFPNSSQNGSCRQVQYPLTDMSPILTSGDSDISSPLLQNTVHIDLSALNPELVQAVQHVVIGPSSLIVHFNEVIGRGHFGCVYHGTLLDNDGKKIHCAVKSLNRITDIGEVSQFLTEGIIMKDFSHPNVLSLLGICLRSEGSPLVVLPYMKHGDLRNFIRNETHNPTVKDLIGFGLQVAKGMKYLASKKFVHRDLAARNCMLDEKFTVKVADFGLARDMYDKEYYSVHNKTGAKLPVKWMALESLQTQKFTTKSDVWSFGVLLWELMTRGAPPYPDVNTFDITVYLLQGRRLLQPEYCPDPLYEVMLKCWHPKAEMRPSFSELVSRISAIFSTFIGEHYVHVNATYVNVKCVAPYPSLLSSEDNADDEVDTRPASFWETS
Tyrosine-protein kinase Lck (Homo sapiens), sequence (P06239 2-509 limits assumed): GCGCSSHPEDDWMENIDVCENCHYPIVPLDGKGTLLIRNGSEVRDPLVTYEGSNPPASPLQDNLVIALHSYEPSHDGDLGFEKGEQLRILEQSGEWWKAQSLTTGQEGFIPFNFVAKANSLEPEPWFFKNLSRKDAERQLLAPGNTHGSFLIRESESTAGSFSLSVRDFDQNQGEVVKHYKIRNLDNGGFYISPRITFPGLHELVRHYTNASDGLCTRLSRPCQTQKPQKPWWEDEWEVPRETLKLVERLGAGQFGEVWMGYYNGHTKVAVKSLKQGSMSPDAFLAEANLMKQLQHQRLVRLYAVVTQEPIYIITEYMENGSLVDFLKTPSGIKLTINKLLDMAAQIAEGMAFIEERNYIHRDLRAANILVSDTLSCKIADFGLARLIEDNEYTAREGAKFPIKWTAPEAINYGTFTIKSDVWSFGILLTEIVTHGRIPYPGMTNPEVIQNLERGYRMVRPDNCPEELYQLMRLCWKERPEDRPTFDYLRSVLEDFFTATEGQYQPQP

Structure (SMILES)	remaining at 0.5 h [1] [%]	solubility kinetic at 0.25 h [2] [µM]	also measured
CC(C)n1cc(C(=O)Nc2ccc(Oc3ccnc(NC(=O)CC4CCN(C)CC4)c3)cc2F)c(=O)n(-c2ccc(F)cc2)c1=O	76	78 (≈ 49.3 µg/mL)	–
CN1CCC(CC(=O)Nc2cc(Oc3ccc(NC(=O)c4cn(C5CCCC5)c(=O)n(-c5ccc(F)cc5)c4=O)cc3F)ccn2)CC1	63	70 (≈ 46.1 µg/mL)	–
CN1CCC(CC(=O)Nc2cc(Oc3ccc(NC(=O)c4cc5c(n(-c6ccccc6)c4=O)CCCC5=O)c(F)c3)ccn2)CC1	75	73 (≈ 45.5 µg/mL)	–
CC(C)n1cc(C(=O)Nc2ccc(Oc3cc(NC(=O)N4CCC4)ncn3)cc2)c(=O)n(-c2ccc(F)cc2)c1=O	79	36 (≈ 20.1 µg/mL)	–
CN1CCN(C2CCN(C(=O)Nc3cc(Oc4ccc(NC(=O)c5cn(C)c(=O)n(-c6ccc(F)cc6)c5=O)cc4)ncn3)CC2)CC1	99	90 (≈ 59.2 µg/mL)	–
CC(C)n1cc(C(=O)Nc2ccc(Oc3cc(NC(=O)N4CC(N5CCCC5)C4)ncn3)cc2)c(=O)n(-c2ccc(F)cc2)c1=O	1.3	80 (≈ 50.3 µg/mL)	–
CC(C)n1cc(C(=O)Nc2cc(F)c(Oc3ccnc(NC(=O)N4CCC(N5CCN(C)CC5)CC4)c3)cc2F)c(=O)n(-c2ccc(F)cc2)c1=O	86	76 (≈ 54.8 µg/mL)	inhibition [3]: Active; Activity [4]: Non-Toxic; inhibition [5]: Active; inhibition [6]: Active; Activity [7]: Toxic
CC(C)n1cc(C(=O)Nc2ccc(Oc3cc(NC(=O)N4CC(O)C4)ncn3)cc2)c(=O)n(-c2ccc(F)cc2)c1=O	92	83 (≈ 47.8 µg/mL)	–
CC(C)n1cc(C(=O)Nc2ccc(Oc3ccnc(NC(=O)CC4CCN(C)CC4)c3)cc2)c(=O)n(-c2ccc(F)cc2)c1=O	81	80 (≈ 49.2 µg/mL)	–
CC(C)n1cc(C(=O)Nc2ccc(Oc3cc(NC(=O)N4CC(N(C)C)C4)ncn3)cc2)c(=O)n(-c2ccc(F)cc2)c1=O	0.3	–	–
CN1CCC(CC(=O)Nc2cc(Oc3ccc(NC(=O)c4cc5c(n(-c6ccccc6)c4=O)CCCC5=O)cc3)ccn2)CC1	77	77 (≈ 46.6 µg/mL)	–
CC(C)n1cc(C(=O)Nc2ccc(Oc3cc(NC(=O)C4CC4)ncn3)cc2)c(=O)n(-c2ccc(F)cc2)c1=O	83	6 (≈ 3.27 µg/mL)	–
CN1CCC(CC(=O)Nc2cc(Oc3ccc(NC(=O)c4cn(C5CC5)c(=O)n(-c5ccc(F)cc5)c4=O)cc3F)ccn2)CC1	78	82 (≈ 51.7 µg/mL)	–
CN1CCN(C2CCN(C(=O)Nc3cc(Oc4ccc(NC(=O)c5cn(C6CC6)c(=O)n(-c6ccc(F)cc6)c5=O)cc4)ncn3)CC2)CC1	87	89 (≈ 60.9 µg/mL)	–
CN1CCC(CC(=O)Nc2cc(Oc3cc(F)c(NC(=O)c4cc5c(n(-c6ccccc6)c4=O)CCCC5=O)cc3F)ccn2)CC1	72	50 (≈ 32.1 µg/mL)	–
CC(C)n1cc(C(=O)Nc2ccc(Oc3ccnc(NC(=O)CN(C)C)c3)cc2)c(=O)n(-c2ccc(F)cc2)c1=O	19	32 (≈ 17.9 µg/mL)	–
CN1CCC(CC(=O)Nc2cc(Oc3ccc(NC(=O)c4cc5c(n(-c6ccccc6)c4=O)CCCC5=O)cc3F)ccn2)CC1	71	75 (≈ 46.8 µg/mL)	–
CN1CCN(C2CCN(C(=O)Nc3cc(Oc4cc(F)c(NC(=O)c5cc6c(n(-c7ccccc7)c5=O)CCCC6=O)cc4F)ccn3)CC2)CC1	78	43 (≈ 30.6 µg/mL)	–
CC(C)n1cc(C(=O)Nc2ccc(Oc3cc(NC(=O)N4CCC(N5CCN(C)CC5)CC4)ncn3)cc2)c(=O)n(-c2ccc(F)cc2)c1=O	88	89 (≈ 61 µg/mL)	Cmax [8]: 13500 ng/mL; inhibition [3]: inactive; Tmax [9]: 2 h; AUC(0-t) [10]: 18100 ng·h/mL; TGI [11]: Active; Activity [4]: Non-Toxic; inhibition [5]: inactive; inhibition [6]: inactive; Cmax [12]: 1580 ng/mL; AUC(0-t) [13]: 72700 ng·h/mL; Activity [14]: Non-Toxic; Tmax [15]: 2 h; Cmax [16]: 3790 ng/mL; AUC(0-t) [17]: 7290 ng·h/mL; Activity [7]: Non-Toxic; Tmax [18]: 2 h
CN1CCN(C2CCN(C(=O)Nc3cc(Oc4ccc(NC(=O)c5cn(C6CCCC6)c(=O)n(-c6ccc(F)cc6)c5=O)cc4)ncn3)CC2)CC1	82	80 (≈ 56.9 µg/mL)	–
CC(C)n1cc(C(=O)Nc2ccc(Oc3cc(NC(=O)N4CCCC4)ncn3)cc2)c(=O)n(-c2ccc(F)cc2)c1=O	59	1 (≈ 0.574 µg/mL)	–
